This is an account of results in ChEMBL document CHEMBL5038594, “Structural Fine-Tuning of Desmuramylpeptide NOD2 Agonists Defines Their In Vivo Adjuvant Activity” (J Med Chem, 2021).

Calls of active or inactive are those of the source. The rule behind the calls is not given here.

For one data set, the system named is MEC1. Nature of the data set: Cytotoxicity against human MEC-1 cells cocultured with human PBMC cells assessed as inhibition of cell proliferation at 1 uM incubated with PBMC cells for 18 hrs followed by co-incubation with MEC-1 cells for 4 hrs by SYTOX blue staining based flow cytometric analysis. Format: functional. The essentials:
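Effector cells are freshly Ficoll-isolated human PBMCs, 4 × 10^5 per well, pretreated 18 h with compound or 0.1% DMSO. CFSE-labelled K562 or MEC1 targets, 1 × 10^4 per well, are then added at 40:1 effector:target ratio and co-incubated 4 h at 37 °C. Dead targets are CFSE+/Sytox blue+ by flow cytometry. Results are relative to vehicle. Duplicates; three (MEC1) or four (K562) independent experiments. One-way ANOVA with Dunnett.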
(In general: A flow cytometer gives signals particle by particle.)

Data set [1] deals with PBMC. Briefly: Immunostimulatory activity in human PBMC cells assessed as increase in IL-1beta production at 2 uM incubated for 18 hrs by flow cytometry analysis. Format: functional, cell-based. The essentials: (§1)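 Human PBMCs from healthy donors, 1 × 10^6 cells/mL in RPMI 1640 with 10% FBS, treated with 2 μM compound or 0.1% DMSO, without or with LPS 10 ng/mL, for 18 h at 37 °C. Supernatant cytokines quantified by cytometric bead array (human inflammatory panel) on a flow cytometer against recombinant standards. Four independent donors. Repeated-measures one-way ANOVA with Dunnett.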

Data set [2] concerns PBMC. Nature of the data set: Immunostimulatory activity in human PBMC cells assessed as increase in TNF-alpha production at 2 uM incubated for 18 hrs by flow cytometry analysis. Format: functional, cell-based. The procedure, abridged: as §1
For data set [3], the system named is PBMC. Nature of the data set: Immunostimulatory activity in human PBMC cells assessed as increase in LPS-induced IL-6 production at 2 uM incubated for 18 hrs by flow cytometry analysis. Format: functional, cell-based. The procedure, abridged:
as §1

The subject of data set [4] is PBMC. Briefly: Immunostimulatory activity in human PBMC cells assessed as increase in LPS-induced TNF-alpha production at 2 uM incubated for 18 hrs by flow cytometry analysis. The class given is functional, cell-based. The procedure, abridged: as §1
For data set [5], the system named is Mus musculus. Briefly: Immuno-adjuvant activity in NIH/OlaHsd mouse assessed as increase in ovalbumin specific […] associated IgG1 production in sera at 0.30 micromol administered subcutaneously on day 1 and as booster dose on day 21 with ovalbumin loaded neutral liposomes and measured 1 week post booster dose by ELISA. The class given is functional, organism-based. The following applies: dose 0.3 µmol, time 28.0 day. The essentials: (§2)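 Groups of 5 female NIH/OlaHsd mice, 2.0–2.5 months old, immunized with ovalbumin-loaded neutral liposomes (10 μg ovalbumin per dose) containing 0.30 μmol adjuvant per dose, plus one booster dose. Serum ovalbumin-specific IgG, IgG1 and IgG2a measured 1 week after the booster. Mean ± SEM of 5 mice.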
A general note: In an ELISA, binding on a coated surface is turned into a signal by an enzyme label.

Data set [6] deals with Mus musculus. Briefly: Immuno-adjuvant activity in NIH/OlaHsd mouse assessed as increase in ovalbumin specific […] associated IgG2a production in sera at 0.30 micromol administered subcutaneously on day 1 and as booster dose on day 21 with ovalbumin loaded neutral liposomes and measured 1 week post booster dose by ELISA. Format: functional, organism-based. To be noted: dose 0.3 µmol, time 28.0 day. The essentials: as §2

The subject of data set [7] is Mus musculus. Briefly: Immuno-adjuvant activity in NIH/OlaHsd mouse assessed as increase in ovalbumin specific IgG production in sera at 0.15 micromol administered subcutaneously on day 1 and as booster dose on day 21 and 28 with ovalbumin loaded liposomes by ELISA. To be noted: dose 0.15 µmol, time 28.0 day. Format: functional, organism-based. The procedure, abridged: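 Groups of 5 female NIH/OlaHsd mice, 2.0–2.5 months old, immunized with ovalbumin-loaded liposomes (10 μg ovalbumin per dose) containing 0.15 μmol adjuvant per dose. Liposomes were neutral (PC–cholesterol 7:5), anionic (PC–cholesterol–dicetylphosphate 7:5:1) or mannosylated (PC–cholesterol–mannose-PEG-PA 7:5:0.5). Serum ovalbumin-specific IgG, IgG1 and IgG2a measured 1 week after the second booster. Mean ± SEM.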

Data set [8] is described as follows: Cytotoxicity against HEK-Blue hNOD2 cells assessed as reduction in metabolic activity at 20 uM incubated for 18 hrs by MTS assay. Format: toxicity, cell-based. The following applies: human, hek-blue hnod2, 18 h. The procedure, abridged:
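HEK-Blue NOD2 cells, 40 000 per well, exposed to 20 μM compound or 0.1% DMSO for 18 h at 37 °C, 5% CO2. Metabolic activity measured by MTS (CellTiter 96 AQueous One) reagent. Duplicates, two independent biological replicates.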
For orientation: Tetrazolium assays rely on reduction of a dye to a coloured formazan, in cell work by metabolically active cells.

Consider `CCCCCCCCCCCCCCCCCC(=O)Oc1ccc(/C=C/C(=O)NCC(=O)N[C@H](C(=O)N[C@H](CCC(=O)OCC)C(=O)OCC)C(C)C)cc1OC`, for which the result in the data set with MEC1, with PBMC [1] and in the data set on PBMC [2] was inactive. In addition, the outcome in the data set on PBMC [3], with PBMC [4], with Mus musculus [5], with Mus musculus [6] and in the data set on Mus musculus [7] was Active. The Activity result in data set [8] is reported as “Non-Toxic”.
